How the values were obtained:
[1] = molecular target: Sodium/potassium-transporting ATPase; assay: 50% displacement of the specific [3H]ouabain binding from the dog kidney Na+/K+ ATPase; format: protein-complex assay, Canis lupus familiaris
How it was run: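 [3H]ouabain binding was measured on isolated, purified dog kidney Na+,K+-ATPase (α1 isoform), with compounds used within 1–4 h of dissolution.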

Cavia porcellus [2] = species on record: Cavia porcellus; assay: Maximal increase in force of contraction in electrically driven guinea pig left atrium; format: functional, Cardiac atrium
How it was run: (§1)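 Electrically paced guinea pig left atria (platinum electrodes, 1 Hz, 1 ms pulses at twice threshold voltage) were equilibrated for 60 min. Cumulative compound concentrations were then added, each left in contact until maximal response or arrhythmias appeared. Force of contraction was recorded.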

Cavia porcellus [3] = species on record: Cavia porcellus; assay: Concentration of compound to obtain maximum inotropic activity on electrically driven guinea pig left atrium; format: functional, Cardiac atrium; how it was run: as §1
Cavia porcellus [4] = species on record: Cavia porcellus; assay: Concentration of compound producing 50% of the maximal increase in force of contraction in electrically driven guinea pig left atrium; format: functional; settings: Cardiac atrium
How it was run: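 Whole guinea pig left atria were paced through platinum electrodes with 1 Hz square-wave pulses (1 ms, twice threshold voltage) and equilibrated for 60 min. Compounds were then added cumulatively, each concentration held until maximal response or arrhythmia. The concentration giving half-maximal increase in contractile force was calculated from concentration–response curves.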

[5] = molecular target: Sodium/potassium-transporting ATPase; assay: 35% displacement of the specific [3H]-ouabain binding from the dog kidney Na+/K+ ATPase; format: protein-complex assay, Canis lupus familiaris
[6] = molecular target: Sodium/potassium-transporting ATPase; assay: 30% displacement of the specific [3H]ouabain binding from the dog kidney Na+/K+ ATPase; format: protein-complex assay, Canis lupus familiaris
[7] = molecular target: Sodium/potassium-transporting ATPase; assay: 45% displacement of the specific [3H]ouabain binding from the dog kidney Na+/K+ ATPase; format: protein-complex assay, Canis lupus familiaris
[8] = molecular target: Sodium/potassium-transporting ATPase; assay: 20% displacement of the specific [3H]ouabain binding from the dog kidney Na+/K+ ATPase; format: protein-complex assay, Canis lupus familiaris

For `CN(C)CCO/N=C/CC[C@H]1CC[C@]2(O)C[C@@H](C3CCCCC3)CC[C@]12C`, which IC50 [1] is on record?
Its IC50 is 5 µM.

How did the IC50 [1] turn out when `C[C@]12CC[C@H](C3CCCCC3)C[C@@]1(O)CC[C@@H]2C/C=N\OCCN` was run?
The IC50 was 1.6 µM.

How did the “Increase (Emax)” value (Cavia porcellus [2]) turn out when `C[C@]12CC[C@H](C3CCCCC3)C[C@@]1(O)CC[C@@H]2/C=C/C=N/OCCN` was run?
The value was 90%.

And the “Concentration giving maximal inotropic effect” value (Cavia porcellus [3])?
The value was 100 µM.

And the EC50 (Cavia porcellus [4])?
Its EC50 is 15 µM.

And the IC50 [1]?
Its IC50 is 1 µM.

`CN(C)CCO/N=C/[C@H]1CC[C@]2(O)C/C(=C\c3ccccc3)CC[C@]12C` was tested. Which IC50 [1] did it give?
The IC50 was 8 µM.

Which IC50 [1] does the source give for `C[C@]12CC[C@H](c3ccccc3)C[C@@]1(O)CC[C@@H]2/C=N/OCCN` here?
The IC50 was 4 µM.

How did the IC50 [1] turn out when `CN(C)CCO/N=C/[C@H]1CC[C@]2(O)CC([C@H]3CC[C@H](O)CC3)CC[C@]12C` (some centres not stated) was run?
The IC50 was 1 µM.

Which IC50 [1] does the source give for `CN(C)CCO/N=C/[C@H]1CC[C@]2(O)C[C@@H](Cc3ccccc3)CC[C@]12C` here?
The IC50 was 3.2 µM.

For `C[C@]12CC[C@H](C3CCCCC3)C[C@@]1(O)CC[C@@H]2/C=N/OCCN`, which IC50 [1] is on record?
Its IC50 is 1 µM.

`C[C@]12CC[C@H](c3ccc(CO)cc3)C[C@@]1(O)CC[C@@H]2/C=N/OCCN` was tested. Which IC50 [1] did it give?
Its IC50 is 2.5 µM.

How did the “Increase (Emax)” value (Cavia porcellus [2]) turn out when `CN(C)CCO/N=C/C=C/[C@H]1CC[C@]2(O)C[C@@H](C3CCCCC3)CC[C@]12C` was run?
The value was 50%.

What about the “Concentration giving maximal inotropic effect” value (Cavia porcellus [3]) of the same compound?
The value was 100 µM.

And the EC50 (Cavia porcellus [4])?
The EC50 was 20 µM.

And the IC50 [1]?
Its IC50 is 1 µM.

How did the IC50 [1] turn out when `Cc1cccc([C@H]2CC[C@]3(C)[C@@H](/C=N/OCCN)CC[C@]3(O)C2)c1` was run?
The IC50 was 3.2 µM.

Which IC50 [5] does the source give for `C[C@]12CC[C@H](c3ccccc3)C[C@@]1(O)CC[C@@H]2/C=N/N=C(N)N` here?
The IC50 was > 100 µM.

For `CN(C)CCO/N=C/[C@H]1CC[C@]2(O)C[C@@H](c3cccc(O)c3)CC[C@]12C`, which IC50 [1] is on record?
The IC50 was 10 µM.

Which IC50 [1] does the source give for `CN(C)CCO/N=C/[C@H]1CC[C@]2(O)C[C@@H](c3ccncc3)CC[C@]12C` here?
Its IC50 is 2.5 µM.

Which IC50 [6] does the source give for `CN(C)CCO/N=C/[C@H]1CC[C@]2(O)C[C@H](c3ccccc3)CC[C@]12C` here?
The IC50 was > 100 µM.

`C[C@]12CC[C@H](c3cccc(CO)c3)C[C@@]1(O)CC[C@@H]2/C=N/OCCN` was tested. Which IC50 [1] did it give?
Its IC50 is 2.5 µM.

How did the IC50 [1] turn out when `Cc1ccc([C@H]2CC[C@]3(C)[C@@H](/C=N/OCCN(C)C)CC[C@]3(O)C2)cc1` was run?
Its IC50 is 10 µM.

For `CN(C)CCO/N=C/[C@H]1CC[C@]2(O)C/C(=C/c3ccccc3)CC[C@]12C`, which IC50 [1] is on record?
Its IC50 is 50 µM.

How did the IC50 [6] turn out when `C[C@]12CC[C@H](C3CCCCC3)C[C@@]1(O)CC[C@@H]2C1=CC(=O)OC1` was run?
Its IC50 is > 10 µM.

With `Cc1ccc([C@H]2CC[C@]3(C)[C@@H](/C=N/OCCN)CC[C@]3(O)C2)cc1` as the compound, how does the IC50 [1] read?
Its IC50 is 6.3 µM.

Which IC50 [1] does the source give for `C[C@]12CC[C@H](C3CCCCC3)C[C@@]1(O)CC[C@@H]2/C=C/C=N/N=C(N)N` here?
The IC50 was 16 µM.

Which IC50 [7] does the source give for `CN(C)CCO/N=C/[C@H]1CC[C@]2(O)C[C@H](Cc3ccccc3)CC[C@]12C` here?
The IC50 was > 100 µM.

`C[C@]12CC[C@H](O)C[C@H]1CC[C@@H]1[C@@H]2CC[C@]2(C)[C@@H](C3=CC(=O)OC3)CC[C@]12O` [DIGITOXIGENIN] was tested. Which “Increase (Emax)” value (Cavia porcellus [2]) did it give?
The value was 200%.

What about the “Concentration giving maximal inotropic effect” value (Cavia porcellus [3]) of the same compound?
The value was 3 µM.

Which IC50 [5] does the source give for `CC(/C=N/N=C(N)N)=C\[C@H]1CC[C@]2(O)C[C@@H](C3CCCCC3)CC[C@]12C` here?
The IC50 was > 100 µM.

How did the IC50 [1] turn out when `CN(C)CCO/N=C/[C@H]1CC[C@]2(O)C[C@@H](c3ccc(OCCN(C)C)cc3)CC[C@]12C` was run?
The IC50 was 1 µM.

How did the “Increase (Emax)” value (Cavia porcellus [2]) turn out when `CN(C)CCO/N=C/[C@H]1CC[C@]2(O)[C@@H]3CC[C@@H]4C[C@@H](O)CC[C@]4(C)[C@H]3CC[C@]12C` was run?
Its value is 39%.

And the IC50 [1]?
The IC50 was 0.04 µM.

With `C[C@]12CC[C@H](C3CCCCC3)C[C@@]1(O)CC[C@@H]2CC/C=N/OCCN` as the compound, how does the IC50 [1] read?
Its IC50 is 3.2 µM.

For `C[C@]12CC[C@H](C3CCCCC3)C[C@@]1(O)CC[C@@H]2/C=N/OCCCCN`, which IC50 [1] is on record?
Its IC50 is 13 µM.

Which IC50 [1] does the source give for `CN(C)CCONC[C@H]1CC[C@]2(O)C[C@@H](c3ccccc3)CC[C@]12C` here?
Its IC50 is 10 µM.

With `CN(C)CCCO/N=C/[C@H]1CC[C@]2(O)C[C@@H](C3CCCCC3)CC[C@]12C` as the compound, how does the IC50 [1] read?
The IC50 was 3.2 µM.

`CN(C)CCCCO/N=C/[C@H]1CC[C@]2(O)C[C@@H](C3CCCCC3)CC[C@]12C` was tested. Which IC50 [1] did it give?
The IC50 was 10 µM.

For `Cc1cccc([C@H]2CC[C@]3(C)[C@@H](/C=N/OCCN(C)C)CC[C@]3(O)C2)c1`, which IC50 [1] is on record?
Its IC50 is 5 µM.

For `C[C@]12CCCC[C@@]1(O)CC[C@@H]2/C=N/OCCCN`, which IC50 [8] is on record?
Its IC50 is > 100 µM.

Which results are given for `CN(C)CCO/N=C/[C@H]1CC[C@]2(O)C[C@@H](C3CCCCC3)CC[C@]12C`?
Increase (Emax) (Cavia porcellus [2]): 70%; Concentration giving maximal inotropic effect (Cavia porcellus [3]): 100 µM; EC50 (Cavia porcellus [4]): 12 µM; IC50 [1]: 1.6 µM

How did the IC50 [1] turn out when `CN(C)CCO/N=C/[C@H]1CC[C@]2(O)CC([C@H]3CC[C@@H](O)CC3)CC[C@]12C` (some centres not stated) was run?
Its IC50 is 1.6 µM.

How did the “Increase (Emax)” value (Cavia porcellus [2]) turn out when `C[C@]12CC[C@H](O)C[C@H]1CC[C@@H]1[C@@H]2CC[C@]2(C)[C@@H](/C=C/C=N/OCCN)CC[C@]12O` was run?
Its value is 155%.

What about the “Concentration giving maximal inotropic effect” value (Cavia porcellus [3]) of the same compound?
The value was 0.3 µM.

And the IC50 [1]?
The IC50 was 0.016 µM.

`CN(C)CCO/N=C/[C@H]1CC[C@]2(O)C[C@@H](c3ccccc3)CC[C@]12C` was tested. Which IC50 [1] did it give?
Its IC50 is 3.2 µM.

For `CC(/C=N/OCCN)=C\[C@H]1CC[C@]2(O)C[C@@H](C3CCCCC3)CC[C@]12C`, which IC50 [1] is on record?
The IC50 was 1.3 µM.

How did the IC50 [1] turn out when `C[C@]12CC[C@H](C3CCCCC3)C[C@@]1(O)CC[C@@H]2/C=N/N=C(N)N` was run?
Its IC50 is 63 µM.

Which IC50 [1] does the source give for `CN(C)CCO/N=C/[C@H]1CC[C@]2(O)C[C@@H](c3cccnc3)CC[C@]12C` here?
Its IC50 is 13 µM.

Which IC50 [1] does the source give for `C[C@]12CC[C@H](C3CCCCC3)C[C@@]1(O)CC[C@@H]2/C=N/OCCCN` here?
The IC50 was 0.8 µM.

How did the IC50 [1] turn out when `CN(C)CCO/N=C/[C@H]1CC[C@]2(O)C[C@H](CC3CCCCC3)CC[C@]12C` was run?
The IC50 was 100 µM.

`CC(/C=N/OCCN(C)C)=C\[C@H]1CC[C@]2(O)C[C@@H](C3CCCCC3)CC[C@]12C` was tested. Which IC50 [1] did it give?
The IC50 was 2 µM.

How did the IC50 [1] turn out when `CN(C)CCO/N=C/[C@H]1CC[C@]2(O)C[C@@H](c3ccc(O)cc3)CC[C@]12C` was run?
The IC50 was 2.5 µM.

How did the “Increase (Emax)” value (Cavia porcellus [2]) turn out when `CN(C)CCO/N=C/C=C/[C@H]1CC[C@]2(O)[C@@H]3CC[C@@H]4C[C@@H](O)CC[C@]4(C)[C@H]3CC[C@]12C` was run?
The value was 191%.

What about the “Concentration giving maximal inotropic effect” value (Cavia porcellus [3]) of the same compound?
The value was 0.3 µM.

And the IC50 [1]?
Its IC50 is 0.025 µM.

For `CN(C)CCO/N=C/[C@H]1CC[C@]2(O)C[C@@H](c3cccc(CO)c3)CC[C@]12C`, which IC50 [1] is on record?
The IC50 was 5 µM.

How did the “Increase (Emax)” value (Cavia porcellus [2]) turn out when `C[C@H]1O[C@@H](O[C@H]2[C@@H](O)C[C@H](O[C@H]3[C@@H](O)C[C@H](O[C@H]4CC[C@@]5(C)[C@H](CC[C@@H]6[C@@H]5C[C@@H](O)[C@]5(C)[C@@H](C7=CC(=O)OC7)CC[C@]65O)C4)O[C@@H]3C)O[C@@H]2C)C[C@H](O)[C@@H]1O` [DIGOXIN] was run?
The value was 184%.

And the “Concentration giving maximal inotropic effect” value (Cavia porcellus [3])?
Its value is 1 µM.

For `CN(C)CCO/N=C/[C@H]1CC[C@]2(O)C[C@@H](CC3CCCCC3)CC[C@]12C`, which IC50 [1] is on record?
The IC50 was 4 µM.

With `C[C@]12CC[C@H](c3ccccc3)C[C@@]1(O)CC[C@@H]2CNOCCN` as the compound, how does the IC50 [1] read?
Its IC50 is 20 µM.

For `CN(C)CCO/N=C\C[C@H]1CC[C@]2(O)C[C@@H](C3CCCCC3)CC[C@]12C`, which IC50 [1] is on record?
Its IC50 is 1.6 µM.

For `CN(C)CCO/N=C/[C@H]1CC[C@]2(O)C[C@@H](c3ccc(CO)cc3)CC[C@]12C`, which IC50 [1] is on record?
Its IC50 is 8 µM.
